Reference: ChEMBL document CHEMBL1143367, “Therapeutic index of gramicidin S is strongly modulated by D-phenylalanine analogues at the beta-turn” (J Med Chem, 2009)
*1 amine or outer side, *2 acyl side, *3 side chain or, on linkers, in order; H or OH if unused. Where a SMILES comes first, the peptide text is derived from it. [ ]: non-standard residue; d: D form. X1 = O=C([C@H](N[*:1])C1c2ccccc2-c2ccccc21)[*:2]; d1Nal = N[C@H](Cc1cccc2ccccc12)C(=O)O; d2Nal = N[C@H](Cc1ccc2ccccc2c1)C(=O)O; dTic = O=C(O)[C@H]1Cc2ccccc2CN1; Orn = NCCC[C@H](N)C(=O)O

Tests used:
Details in all cases: defibrinated sheep red blood cells, read-out: TI
[1] = Therapeutic index, ratio of HC50 for defibrinated sheep RBC to MIC50 for colistin-resistant Acinetobacter baumannii 19606R
Procedure, shortened: (§1)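 TI is HC50/MIC50. For HC50, defibrinated sheep erythrocytes were washed in Hank's medium with 20 mM glucose (pH 7.2), held at 2 × 10^7 cells/mL, and incubated 4 h at 37 °C with peptide in triplicate. After centrifugation, hemoglobin release was read at 550 nm.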

[2] = Therapeutic index, ratio of HC50 for defibrinated sheep RBC to MIC50 for Listeria monocytogenes CECT 4032; procedure, shortened: as §1
[3] = Therapeutic index, ratio of HC50 for defibrinated sheep RBC to MIC50 for Staphylococcus aureus CECT 240; procedure, shortened: as §1

Compound	selectivity ratio [1]	selectivity ratio [2]	selectivity ratio [3]
CC(C)C[C@@H]1NC(=O)[C@H](CCCN)NC(=O)[C@H](C(C)C)NC(=O)[C@@H]2CCCN2C(=O)[C@@H](Cc2cccc3ccccc23)NC(=O)[C@H](CC(C)C)NC(=O)[C@H](CCCN)NC(=O)[C@H](C(C)C)NC(=O)[C@@H]2CCCN2C(=O)[C@@H](Cc2cccc3ccccc23)NC1=O (cyclo(L[d1Nal]PV[Orn]L[d1Nal]PV[Orn]))	> 0.1	–	–
CC(C)C[C@@H]1NC(=O)[C@H](CCCN)NC(=O)[C@H](C(C)C)NC(=O)[C@@H]2CCCN2C(=O)[C@H]2Cc3ccccc3CN2C(=O)[C@H](CC(C)C)NC(=O)[C@H](CCCN)NC(=O)[C@H](C(C)C)NC(=O)[C@@H]2CCCN2C(=O)[C@H]2Cc3ccccc3CN2C1=O (cyclo(L[dTic]PV[Orn]L[dTic]PV[Orn]))	–	> 6	> 10.2
CC(C)C[C@@H]1NC(=O)[C@H](CCCN)NC(=O)[C@H](C(C)C)NC(=O)[C@@H]2CCCN2C(=O)[C@@H](C2c3ccccc3-c3ccccc32)NC(=O)[C@H](CC(C)C)NC(=O)[C@H](CCCN)NC(=O)[C@H](C(C)C)NC(=O)[C@@H]2CCCN2C(=O)[C@@H](C2c3ccccc3-c3ccccc32)NC1=O (cyclo(L[X1]PV[Orn]L[X1]PV[Orn]))	> 0.1	–	–
CC(C)C[C@@H]1NC(=O)[C@H](CCCN)NC(=O)[C@H](C(C)C)NC(=O)[C@@H]2CCCN2C(=O)[C@@H](Cc2ccc3ccccc3c2)NC(=O)[C@H](CC(C)C)NC(=O)[C@H](CCCN)NC(=O)[C@H](C(C)C)NC(=O)[C@@H]2CCCN2C(=O)[C@@H](Cc2ccc3ccccc3c2)NC1=O (cyclo(L[d2Nal]PV[Orn]L[d2Nal]PV[Orn]))	> 0.2	–	–
